Laboratory results taken from ChEMBL document CHEMBL1125259, “Lipophilic glycosyl phosphotriester derivatives of AZT: synthesis, NMR transmembrane transport study, and antiviral activity” (1991).

How the values were obtained:
Format in all cases: functional
[1] = biological target: Human immunodeficiency virus type 1 reverse transcriptase (Human immunodeficiency virus 1) (UniProt Q72547); experiment: Compound ability to inhibit the production of HIV reverse transcriptase (RT) in culture supernatant of CEM-CL13 on at 15 days at a concentration 0.2 uM
Outline: (§1)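 CEM-C113 cells in RPMI 1640 with 5% heat-inactivated FCS and polybrene (2 µg/mL) were plated at 1×10^5 cells/mL with compound in PBS, in triplicate, and infected with HIV-1 LAV-Bru. From day 7, every 3–4 days, fresh medium with or without drug was added and 50 µL supernatant was taken for RT microassay. The RT microassay used poly(rA)-oligo(dT) and (methyl-³H)dTTP for 1 h at 37 °C, with TCA precipitation, read as cpm/50 µL.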

[2] = biological target: Human immunodeficiency virus type 1 reverse transcriptase (Human immunodeficiency virus 1) (UniProt Q72547); experiment: Compounds were evaluated for anti-RT activity by MTT dose and % cell / viability was reported at 7 days of culture
Outline: (§2)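 HIV-1 was preincubated with compound at 25 µM for 60 min at 37 °C, pelleted, and added to CEM-C113 cells (1×10^5 cells/mL) for 60 min at 37 °C. Medium was then replaced without compound. At days 7 and 9, viability was read by MTT assay on 100 µL of cell suspension.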

CCRF-CEM [3] = experiment: Concentration required to reduce the viability of uninfected cells (CEM-CL13) by 50% on day 11.; conditions: Homo sapiens, 264 h, read-out: CD50 (the source's name)
Outline: (§3)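 CEM-C113 cells (1×10^5 cells/mL) were infected with HIV-1 LAV-Bru or mock-infected, with compound dilutions in triplicate, for at least 7 days. Medium with or without drug was renewed every 3–4 days for longer runs. MTT absorbance was read at 540 nm. CD50 = 50% reduction of mock-infected absorbance; ED50 = dose giving 50% protection from CPE. Values are averages of at least two experiments.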

CCRF-CEM [4] = experiment: Concentration that reduced by 50% the HIV induced CPE (cytopathic effect) on day 11.; conditions: Homo sapiens, 264 h, read-out: ED50 (the source's name); outline: as §3
[5] = biological target: Human immunodeficiency virus type 1 reverse transcriptase (Human immunodeficiency virus 1) (UniProt Q72547); experiment: Compounds were evaluated for anti-RT activity by MTT dose and % cell / viability was reported at 13 days of culture
[6] = biological target: Human immunodeficiency virus type 1 reverse transcriptase (Human immunodeficiency virus 1) (UniProt Q72547); experiment: Compound ability to inhibit the production of HIV reverse transcriptase (RT) in culture supernatant of CEM-CL13 on at 26 days at a concentration 0.2 uM; outline: as §1
[7] = biological target: Human immunodeficiency virus type 1 reverse transcriptase (Human immunodeficiency virus 1) (UniProt Q72547); experiment: Percent inhibition evaluated for anti-RT activity at 7 days of culture; design: concentration or dose not given beside the values; conditions: concentration not given here
Outline: (§4)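 HIV-1 (12 500 CCID50) was preincubated with compound at 25 µM final for 60 min at 37 °C, pelleted by ultracentrifugation and resuspended. RT was measured at once with poly(rA)-oligo(dT) and ³H-dTTP (1 h, 37 °C, cpm). Treated virus was then put on CEM-C113 cells for 60 min and replaced with compound-free medium. Supernatant RT was read at days 7 and 9.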

[8] = biological target: Human immunodeficiency virus type 1 reverse transcriptase (Human immunodeficiency virus 1) (UniProt Q72547); experiment: Compound ability to inhibit the production of HIV reverse transcriptase (RT) in preinfected PBL (peripheral blood lymphocytes) at 14 days at a concentration 1 uM
Outline: (§5)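 PBL were infected with HIV-1 for 1 h at 37 °C, washed twice, and resuspended in complete medium with 10% interleukin-2 and anti-human α-interferon (1000 units/mL). Cells were plated at 1×10^6 cells/well with or without compound. At each time point, 50 µL supernatant was taken for RT assay ([³H]dTTP incorporation, cpm).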

[9] = biological target: Human immunodeficiency virus type 1 reverse transcriptase (Human immunodeficiency virus 1) (UniProt Q72547); experiment: Percent inhibition evaluated for anti-RT activity at 0 days of culture; design: concentration or dose not given beside the values; conditions: concentration not given here; outline: as §4
[10] = biological target: Human immunodeficiency virus type 1 reverse transcriptase (Human immunodeficiency virus 1) (UniProt Q72547); experiment: Compound ability to inhibit the production of HIV reverse transcriptase (RT) in culture supernatant of monocytic U937 on at 11 days at a concentration 1 uM
Outline: (§6)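 HIV-1-infected monocytic U937 cultures were kept up to 14 days with compound. Supernatant RT activity was measured as for CEM-C113, as [³H] cpm/50 µL. % inhibition = 100 − 100 × (cpm of treated samples / cpm of control virus).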

[11] = biological target: Human immunodeficiency virus type 1 reverse transcriptase (Human immunodeficiency virus 1) (UniProt Q72547); experiment: Compound ability to inhibit the production of HIV reverse transcriptase (RT) in culture supernatant of monocytic U937 on at 14 days at a concentration 1 uM; outline: as §6
[12] = biological target: Human immunodeficiency virus type 1 reverse transcriptase (Human immunodeficiency virus 1) (UniProt Q72547); experiment: Compound ability to inhibit the production of HIV reverse transcriptase (RT) in culture supernatant of CEM-CL13 on at 7 days at a concentration 0.2 uM; outline: as §1
[13] = biological target: Human immunodeficiency virus type 1 reverse transcriptase (Human immunodeficiency virus 1) (UniProt Q72547); experiment: Compounds were evaluated for anti-RT activity at 0 days of culture; outline: as §4
CCRF-CEM [14] = experiment: Concentration that reduced by 50% the HIV induced CPE (cytopathic effect) on day 7.; conditions: Homo sapiens, 168 h, read-out: ED50 (the source's name); outline: as §3
CCRF-CEM [15] = experiment: Concentration that reduced by 50% the HIV induced CPE (cytopathic effect) on day 19.; conditions: Homo sapiens, 456 h, read-out: ED50 (the source's name); outline: as §3
[16] = biological target: Human immunodeficiency virus type 1 reverse transcriptase (Human immunodeficiency virus 1) (UniProt Q72547); experiment: Compounds were evaluated for anti-RT activity at 9 days of culture; outline: as §4
[17] = biological target: Human immunodeficiency virus type 1 reverse transcriptase (Human immunodeficiency virus 1) (UniProt Q72547); experiment: Compounds were evaluated for anti-RT activity by MTT dose and %protection was reported at 9 days of culture; outline: as §2
[18] = biological target: Human immunodeficiency virus type 1 reverse transcriptase (Human immunodeficiency virus 1) (UniProt Q72547); experiment: Compound ability to inhibit the production of HIV reverse transcriptase (RT) in preinfected PBL (peripheral blood lymphocytes) at 10 days at a concentration 5 uM; outline: as §5
CCRF-CEM [19] = experiment: Concentration required to reduce the viability of uninfected cells (CEM-CL13) by 50% on day 19.; conditions: Homo sapiens, 456 h, read-out: CD50 (the source's name); outline: as §3
[20] = biological target: Human immunodeficiency virus type 1 reverse transcriptase (Human immunodeficiency virus 1) (UniProt Q72547); experiment: Compound ability to inhibit the production of HIV reverse transcriptase (RT) in preinfected PBL (peripheral blood lymphocytes) at 7 days at a concentration 5 uM; outline: as §5
[21] = biological target: Human immunodeficiency virus type 1 reverse transcriptase (Human immunodeficiency virus 1) (UniProt Q72547); experiment: Compound ability to inhibit the production of HIV reverse transcriptase (RT) in preinfected PBL (peripheral blood lymphocytes) at 7 days at a concentration 1 uM; outline: as §5
[22] = biological target: Human immunodeficiency virus type 1 reverse transcriptase (Human immunodeficiency virus 1) (UniProt Q72547); experiment: Percent inhibition measured as the production of HIV reverse transcriptase (RT) in culture supernatant of monocytic U937 on at 14 days at a concentration 1 uM
Outline: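 U937 cells in RPMI 1640 with 5% heat-inactivated FCS, penicillin, streptomycin and polybrene (2 μg/mL), 37 °C, 5% CO2. Infected with HIV-1 LAV-Bru; compounds diluted in PBS. 50 μL supernatant aliquots were assayed for RT: 1 h, 37 °C, pH 7.8, Mg2+, poly(rA)-oligo(dT), [3H]dTTP, TCA-pyrophosphate stop, filter counting. % inhibition = 100 − 100 × (treated cpm / virus-control cpm).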

[23] = biological target: Human immunodeficiency virus type 1 reverse transcriptase (Human immunodeficiency virus 1) (UniProt Q72547); experiment: Compound ability to inhibit the production of HIV reverse transcriptase (RT) in preinfected PBL (peripheral blood lymphocytes) at 14 days at a concentration 5 uM; outline: as §5
[24] = biological target: Human immunodeficiency virus type 1 reverse transcriptase (Human immunodeficiency virus 1) (UniProt Q72547); experiment: Compounds were evaluated for anti-RT activity by MTT dose and % cell / viability was reported at 9 days of culture; outline: as §2
[25] = biological target: Human immunodeficiency virus type 1 reverse transcriptase (Human immunodeficiency virus 1) (UniProt Q72547); experiment: Compound ability to inhibit the production of HIV reverse transcriptase (RT) in culture supernatant of monocytic U937 on at 7 days at a concentration 1 uM; outline: as §6
CCRF-CEM [26] = experiment: Concentration that reduced by 50% the HIV induced CPE (cytopathic effect) on day 22.; conditions: Homo sapiens, 528 h, read-out: ED50 (the source's name); outline: as §3
[27] = biological target: Human immunodeficiency virus type 1 reverse transcriptase (Human immunodeficiency virus 1) (UniProt Q72547); experiment: Compounds were evaluated for anti-RT activity by MTT dose and %protection was reported at 13 days of culture

In the case of `CCCCCCCCCCCCCCCCOP(=O)(OC[C@H]1OC(O)[C@@H](O)[C@@H](O)[C@@H]1O)OC[C@H]1OC(n2cc(C)c(=O)[nH]c2=O)C[C@@H]1N=[N+]=[N-]` (some centres not stated), the Activity (c.p.m. 50ul-1) [1] is reported as 1700, the Cell viability [2] is reported as 77% and the CC50 (CCRF-CEM [3]) is reported as 2600 nM. For the same compound, the EC50 (CCRF-CEM [4]) was 300 nM, the Cell viability [5] was 25% and the Activity (c.p.m. 50ul-1) [6] was 73000. For the same compound, the inhibition [7] was 71%, the Activity (c.p.m. 50ul-1) [8] was 114000 and the inhibition [9] was 30%. It also gave an Activity (c.p.m. 50ul-1) [10] of 225000, an Activity (c.p.m. 50ul-1) [11] of 35000 and an Activity (c.p.m. 50ul-1) [12] of 4000. The Activity (c.p.m. 50ul-1) [13] was 17000, the EC50 (CCRF-CEM [14]) was 140 nM and the EC50 (CCRF-CEM [15]) was 500 nM. The Activity (c.p.m. 50ul-1) [16] was 10000, the Protection [17] was 18% and the Activity (c.p.m. 50ul-1) [18] was 28000. For the same compound, the CC50 (CCRF-CEM [19]) was 2500 nM, the Activity (c.p.m. 50ul-1) [20] was 3140 and the Activity (c.p.m. 50ul-1) [21] was 9320. It also gave an inhibition [22] of 0%, an Activity (c.p.m. 50ul-1) [23] of 58300 and a Cell viability [24] of 32%. It also gave an Activity (c.p.m. 50ul-1) [25] of 122000, an EC50 (CCRF-CEM [26]) of 400 nM and a Protection [27] of 10%.
